Results pooled from the literature.
Protocols differ between the studies behind these lines.
Target: Serine/threonine-protein kinase 38-like (STK38L, Homo sapiens, UniProt Q9Y2H1)

CC/C(=N\NC(=O)NCc1cccc(O)c1)c1ccc(O)c(C)c1O  inhibition (enzyme activity; inhibitor; 0.1 µM): 19.5%
CN(C)c1ncnc(-c2ccc3nc(Nc4cc(CN5CCN(C(=O)CC(F)(F)F)CC5)ccn4)[nH]c3c2)c1Cl  remaining binding (cell-free assay; competition with immobilised ligand; 1 µM): 74%
COc1cc(-c2cc(-c3ccc(N4CCNCC4)cc3)cnc2C)cc(OC)c1OC  inhibition (enzyme activity; inhibitor; 0.1 µM): 0%
CN1CC(Oc2cnc(C#N)cc2-c2ccn3nc(NC(=O)C4CC4)cc3c2)C1  inhibition (enzyme activity; inhibitor; 1 µM): 27%
Cc1c(C(=O)O)cc(-c2ccc(C3CCNCC3)cc2)c2ccc(-c3ccc(C(F)(F)F)cc3)cc12  remaining binding (binding; competition with immobilised ligand; 1 µM): 100%
Cn1c2c(c3ccc(Cl)c(Cl)c31)C(C#N)C1(CCOCC1)NC2=O (centres unmarked)  ΔTm (thermal stability; DSF; 10 µM): -0.2 °C
O=C(Nc1cnn(-c2csc(C(=O)NC3COC3)c2)c1)Nc1ccccc1Cl  remaining activity (enzyme activity; inhibitor; 5 µM): 103%
Cn1c2c(Cl)c(Cl)ccc2c2cc[nH]c(=O)c21  ΔTm (thermal stability; DSF; 10 µM): 0 °C
NS(=O)(=O)c1cc(NC(=O)Cc2ccccc2)ccc1Oc1cccc(Cl)c1  remaining binding (cell-free assay; competition with immobilised ligand; 1 µM): 100%
O=C(Nc1cnn(-c2csc(C(=O)NC3COC3)c2)c1)Nc1c(F)cccc1Cl  remaining activity (enzyme activity; inhibitor; 5 µM): 94.8%
CCN1CCN(Cc2ccc(NC(=O)c3ccc(C)c(/C=C/c4cnc5[nH]ccc5c4OC)c3)cc2C(F)(F)F)CC1  inhibition (target engagement in cells; inhibitor; chemoproteomics; A-375; 50 nM): -0.856%
N#CC1c2c([nH]c3c(Cl)c(Cl)ccc23)C(=O)NC12CCCCC2 (racemic)  ΔTm (thermal stability; DSF; 10 µM): 0.2 °C
COCCOc1nc(-c2ccc(Cl)nc2)nc2c1CN(C(=O)c1ncn3ccccc13)CC2  remaining binding (cell-free assay; competition with immobilised ligand; 0.1 µM): 100%
CCN1CCN(Cc2ccc(NC(=O)c3ccc(C)c(Oc4ccnc5[nH]ccc45)c3)cc2C(F)(F)F)CC1  inhibition (target engagement in cells; inhibitor; chemoproteomics; Huh-7; 1 µM): -11.8%
CCN1CCC2(CC1)NC(=O)c1c(c3ccc(Cl)c(Cl)c3n1C)C2C#N (racemic)  ΔTm (thermal stability; DSF; 10 µM): 0 °C
CN(C)c1ncc(F)c(-c2cnn3ncccc23)n1  remaining binding (binding; 1 µM): 100%
O=C(O)[C@@H]1[C@@H](Cn2nnc3ccccc3c2=O)CC[C@H]1C(=O)c1ccc(OCCC2CCOCC2)cc1  remaining binding (binding; competition with immobilised ligand; 1 µM): 100%
Cn1c2c(c3ccccc31)C(C#N)C(C)(C)NC2=O (centres unmarked)  ΔTm (thermal stability; DSF; 10 µM): 0 °C
C[C@@H]1CN(c2cc(-c3nn(C)c4ccc(OC5(C)CC5)cc34)ncn2)C[C@H](C)O1  remaining binding (cell-free assay; competition with immobilised ligand; 1 µM): 72%
CCC1(CC)NC(=O)c2c(c3ccc(Cl)c(Cl)c3n2C)C1C#N (centres unmarked)  ΔTm (thermal stability; DSF; 10 µM): 0 °C
